Measured values: ChEMBL document CHEMBL1127414 (J Med Chem, 1994)
≈ marks a conversion by molar mass, not a printed value. Calls of active or inactive are those of the source. The calls are words filed in the database; no cut-off is given here.

How the values were obtained:
HepG2 [1] = assay: Concentration required to inhibit cholesterol synthesis in Hep G2 cells relative to control (IC50 of L-694,599); assay type: functional, Homo sapiens
In short: (§1)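 Hep G2 cells held 2 days in lipoprotein-depleted FBS to stimulate sterol synthesis, then given inhibitor in serum-free medium for 2 h. 15 μCi [5-3H]mevalonate (0.2 mCi/mmol) added for 1 h. Cells washed and saponified, and radioactivity counted by scintillation.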

[2] = target: T1, Squalene synthase (Rattus norvegicus) (UniProt Q02769); assay: concentration required to inhibit rat liver squalene synthase enzyme relative to control (L-694,599)
T1 sequence (whole entry): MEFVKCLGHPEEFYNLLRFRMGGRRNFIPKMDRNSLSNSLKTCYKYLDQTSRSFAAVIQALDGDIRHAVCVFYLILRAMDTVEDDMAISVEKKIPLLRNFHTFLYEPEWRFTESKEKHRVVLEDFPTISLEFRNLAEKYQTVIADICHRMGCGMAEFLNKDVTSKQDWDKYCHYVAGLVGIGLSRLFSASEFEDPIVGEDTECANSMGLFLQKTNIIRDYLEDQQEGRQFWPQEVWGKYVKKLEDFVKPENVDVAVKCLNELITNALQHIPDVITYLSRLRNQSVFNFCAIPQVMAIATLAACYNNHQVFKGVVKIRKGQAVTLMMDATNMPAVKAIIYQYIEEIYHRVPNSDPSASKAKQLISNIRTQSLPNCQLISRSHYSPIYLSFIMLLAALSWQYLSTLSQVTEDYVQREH
In short: (§2)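 Enzyme from rat liver. […] Inhibitors added in DMSO (0.3% final) as 3-fold serial dilutions, usually up to 30 ng/mL (about 40 nM). IC50 read from % inhibition vs log concentration.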

Mus musculus [3] = assay: (§3) Tested for its ability to inhibit the incorporation of [5-3H]-mevalonolactone into cholesterol by in vivo mouse assay by peroral administration at a dose of 40 mg/kg; assay type: ADME, organism-based; parameters: dose 40 mg/kg, route oral; settings: po
In short: (§4)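 Female Swiss Webster mice (~25 g), six per group, dosed po by gavage with inhibitor suspended in 5% emulphor. 30 min later, 0.5 μCi/mouse [5-3H]mevalonolactone in saline given sc. Livers removed 30 min after that and saponified in KOH/EtOH overnight at 55 °C, then petroleum-ether extracted. Nonsaponifiable dpm counted. Compounds first tested at a single dose (typically 12 or 24 mg/kg).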

Squalene synthase = target: T2, Squalene synthase (Rattus norvegicus, UniProt Q02769); assay: Tested for inhibition against squalene synthase enzyme in rat liver
T2 sequence (Q02769 whole entry): T1 sequence (whole entry)

HepG2 [4] = assay: Concentration required to inhibit cholesterol synthesis in Hep G2 cells; assay type: functional, cell-based; settings: Homo sapiens; in short: as §1
Candida albicans [5] = assay: Concentration required to inhibit growth of MY 1750 strain of Candida albicans; assay type: functional
In short: (§5)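 Broth microdilution against a panel of clinically relevant fungal strains. Read-out was the minimum fungicidal concentration in μg/mL.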

Aspergillus fumigatus = assay: Concentration required to inhibit growth of MF 4839 strain of Aspergillus fumigatus; assay type: functional; in short: as §5
Candida albicans [6] = assay: Concentration required to inhibit growth of MY 1055 strain of Candida albicans; assay type: functional; in short: as §5
Candida tropicalis = assay: Concentration required to inhibit growth of MY 1012 strain of Candida tropicalis; assay type: functional; in short: as §5
Cryptococcus neoformans [7] = assay: Concentration required to inhibit growth of MY 2061 strain of Cryptococcus neoformans; assay type: functional; in short: as §5
Candida parapsilosis = assay: Concentration required to inhibit growth of MY 1010 strain of Candida parapsilosis; assay type: functional; settings: Lodderomyces parapsilosis; in short: as §5
Mus musculus [8] = assay: Tested for its ability to inhibit the incorporation of [5-3H]-mevalonolactone into cholesterol by in vivo mouse assay by peroral administration at dose 100 mg/kg; assay type: functional; settings: route oral; in short: as §4
Trichophyton benhamiae = assay: Concentration required to inhibit growth of MF 4864 strain of Trichophyton mentagrophytes; assay type: functional, Arthroderma benhamiae; in short: as §5
Cryptococcus neoformans [9] = assay: Concentration required to inhibit growth of MY 1051 strain of Cryptococcus neoformans; assay type: functional; in short: as §5
Mus musculus [10] = assay: Tested for its ability to inhibit the incorporation of [5-3H]-mevalonolactone into cholesterol by in vivo mouse assay by peroral administration not active at dose 40 mg/kg; NA = Not active; assay type: functional, organism-based; parameters: dose 40 mg/kg; in short: as §4
Mus musculus [11] = assay: Tested for its ability to inhibit the incorporation of [5-3H]-mevalonolactone into cholesterol by in vivo mouse assay by peroral administration at a dose of 6 mg/kg; assay type: functional; settings: route oral; in short: as §4
[12] = target: T3, Squalene synthase (Mus musculus) (UniProt P53798); assay: Tested for the effective dose required for the incorporation of [5-3H]-mevalonolactone into cholesterol by in vivo mouse assay by peroral administration; assay type: functional, organism-based; in short: as §4
T3 sequence (whole entry): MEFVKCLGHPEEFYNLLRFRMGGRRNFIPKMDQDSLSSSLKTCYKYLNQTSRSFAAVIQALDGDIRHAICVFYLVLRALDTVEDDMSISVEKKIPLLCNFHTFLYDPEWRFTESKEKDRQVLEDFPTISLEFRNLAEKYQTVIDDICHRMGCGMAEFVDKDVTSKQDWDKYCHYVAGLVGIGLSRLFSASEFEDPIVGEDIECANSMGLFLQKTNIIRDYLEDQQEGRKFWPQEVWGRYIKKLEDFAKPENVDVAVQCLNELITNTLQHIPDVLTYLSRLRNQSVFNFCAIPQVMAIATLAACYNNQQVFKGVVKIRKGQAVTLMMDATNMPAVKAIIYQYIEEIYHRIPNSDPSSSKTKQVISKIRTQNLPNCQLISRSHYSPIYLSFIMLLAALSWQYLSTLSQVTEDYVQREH

HepG2 [13] = assay: Concentration of compound required to inhibit cholesterol synthesis in Hep G2 cells relative to control (IC50 of L-694,599); assay type: functional, Homo sapiens; in short: as §1
[14] = target: T1, Squalene synthase (Rattus norvegicus); assay: Concentration required to inhibit rat liver squalene synthase enzyme relative to control (L-694,599); in short: as §2
Mus musculus [15] = assay: as §3; assay type: functional; settings: route oral; in short: as §4
[16] = test system: squalene synthase (Saccharomyces cerevisiae); assay: Compound required to inhibit 50% activity of yeast squalene synthase enzyme relative to control (L-694,599)

Row | Relative activity [2] | IC50 (Squalene synthase) [nM] | IC50 (HepG2 [4]) [nM] | Relative activity [14] | Structure (SMILES) | Relative activity (HepG2 [1]) | MFC (Candida albicans [5]) [µg/mL] | MFC (Aspergillus fumigatus) [µg/mL] | MFC (Candida albicans [6]) [µg/mL] | MFC (Candida tropicalis) [µg/mL] | MFC (Cryptococcus neoformans [7]) [µg/mL] | MFC (Candida parapsilosis) [µg/mL] | MFC (Trichophyton benhamiae) [µg/mL] | MFC (Cryptococcus neoformans [9]) [µg/mL] | also measured
1 | 0.47 | 0.19 | 1900 | – | C=C(CCC12OC(C(=O)O)C(O)(C(=O)O)C(C(=O)O)(O1)[C@H](OC(=O)OCCCCCCCCCCCC)[C@H]2O)[C@@H](OC(C)=O)[C@H](C)Cc1ccccc1 (some centres not stated) | 4.36 | – | – | – | – | – | – | – | – | inhibition at 40 mg/kg (Mus musculus [3]): 5%
2 | – | – | 6000 | – | C=C(CCC12OC(C(=O)O)C(O)(C(=O)O)C(C(=O)O)(O1)[C@H](OC(=O)/C=C/[C@@H](C)C[C@@H](C)CC)[C@H]2O)[C@@H](OC(C)=O)[C@H](C)Cc1ccccc1 (some centres not stated) [ZARAGOZIC ACID A] | – | 8 (≈ 11.6 µM) | 32 (≈ 46.3 µM) | 16 (≈ 23.2 µM) | 2 (≈ 2.9 µM) | 1 (≈ 1.45 µM) | 8 (≈ 11.6 µM) | 4 (≈ 5.79 µM) | 1 (≈ 1.45 µM) | inhibition in vivo at 100 mg/kg (Mus musculus [8]): 50%; inhibition (Mus musculus [10]): inactive
3 | 0.01 | – | – | – | C=C(CCC12OC(C(=O)O)C(O)(C(=O)O)C(C(=O)O)(O1)[C@H](O/C(S)=N/C(C)C)[C@H]2O)[C@@H](OC(C)=O)[C@H](C)Cc1ccccc1 (some centres not stated) | – | – | – | – | – | – | – | – | – | inhibition in vivo at 6 mg/kg (Mus musculus [11]): 9%; ED50 [12]: > 6 mg/kg
4 | – | 0.06 | 1300 | 2 | C=C(CCC12OC(C(=O)O)C(O)(C(=O)O)C(C(=O)O)(O1)[C@H](OCCCCCCCCCCCOc1ccccc1)[C@H]2O)[C@@H](OC(C)=O)[C@H](C)Cc1ccccc1 (some centres not stated) | – | – | – | – | – | – | – | – | – | Relative activity (HepG2 [13]): 6.38
5 | – | 0.8 | 1700 | 0.29 | C=C(CCC12OC(C(=O)O)C(O)(C(=O)O)C(C(=O)O)(O1)[C@H](OC(=O)CCCCCCCCCCC)[C@H]2O)[C@@H](OC(C)=O)[C@H](C)Cc1ccccc1 (some centres not stated) | 3.24 | 8 (≈ 11.1 µM) | 8 (≈ 11.1 µM) | 4 (≈ 5.55 µM) | 8 (≈ 11.1 µM) | 0.12 (≈ 0.166 µM) | 8 (≈ 11.1 µM) | 4 (≈ 5.55 µM) | 2 (≈ 2.77 µM) | inhibition in vivo at 40 mg/kg (Mus musculus [15]): 20%; Relative activity [16]: 3.13
